From ChEMBL document CHEMBL4431339, “1,2,3-Triazoles as Amide Bioisosteres: Discovery of a New Class of Potent HIV-1 Vif Antagonists” (J Med Chem, 2016) come the findings set out here.

The source made the active and inactive calls. Unless noted, the rule behind the calls is not given here.

Series [1] concerns the target Virion infectivity factor (Human immunodeficiency virus type 1 group M subtype B (isolate NY5)(HIV-1)) (UniProt P12504). Nature of the series: Antagonist activity against HIV-1 GFP-tagged Vif in human HEK293FT cells co-expressing HA-tagged A3G assessed as downregulation of Vif expression expression at 50 uM measured after 16 hrs by immunoblotting method. Format: cell-based. The settings on record: Human immunodeficiency virus 1. The procedure, abridged: (§1)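 HEK293FT cells co-expressing HA-tagged A3G and either GFP-tagged Vif or Vif were incubated with or without compound (50 µM) for 16 h. Cell extracts were immunoblotted with anti-HA (A3G), anti-GFP (Vif) and anti-GAPDH antibodies. Untreated cells served as the comparison, and choline chloride was included as a negative control in the triazole series.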

Series [2] addresses Virion infectivity factor (Human immunodeficiency virus type 1 group M subtype B (isolate NY5)(HIV-1), UniProt P12504). Nature of the series: (§2) Antagonist activity against HIV-1 Vif in human MT4 cells assessed as inhibition of viral infection at 50 uM measured after 16 hrs by cell-based assay. Set-up: species or system Human immunodeficiency virus 1. Put shortly:
(§3)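 Antiviral activity was measured against wild-type HIV-1 in permissive MT-4 cells as a Vif-specificity counter-screen. RN-18 was the positive control, and cells cultured without inhibitor were the negative control. "No activity" means no inhibition at 50 µM.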

Series [3] deals with Virion infectivity factor (Human immunodeficiency virus type 1 group M subtype B (isolate NY5)(HIV-1)) (UniProt P12504). Nature of the series: Antagonist activity against HIV-1 GFP-tagged Vif in human HEK293FT cells co-expressing HA-tagged A3G assessed as upregulation of A3G levels at 50 uM measured after 16 hrs by immunoblotting method. The settings on record: Human immunodeficiency virus 1. It counts as cell-based. Put shortly:
as §1

The target is the same in series [4]. The series is described as §2. The settings on record: Human immunodeficiency virus 1. Put shortly:
as §3

The target is the same in series [5]. Briefly: Antagonist activity against HIV-1 Vif in human H9 cells expressing A3G assessed as inhibition of viral replication by reverse transcriptase assay relative to vehicle-treated control. It counts as cell-based. As to conditions: Human immunodeficiency virus 1. The procedure, abridged:
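Antiviral activity was measured against wild-type HIV-1 in non-permissive (A3G-expressing) H9 cells and reported as IC50. RN-18 was the positive control, and cells cultured without inhibitor were the negative control. Selected compounds were tested across doses, and MTS cell viability was checked in parallel at 50 µM.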

For the next series, the system named is HeLa. Briefly: Cytotoxicity against human HeLa cells at 50 uM measured after 16 hrs by MTS assay relative to DMSO control. Format: cell-based.
For series [6], the target named is Virion infectivity factor (Human immunodeficiency virus type 1 group M subtype B (isolate NY5)(HIV-1)) (UniProt P12504). Briefly: Antagonist activity against HIV-1 Vif in human MT4 cells assessed as inhibition of viral infection at 50 and 100 uM measured after 16 hrs by cell-based assay. As to conditions: Human immunodeficiency virus 1.
Sequence of Virion infectivity factor (Human immunodeficiency virus type 1 group M subtype B (isolate NY5)(HIV-1)) (P12504 whole entry): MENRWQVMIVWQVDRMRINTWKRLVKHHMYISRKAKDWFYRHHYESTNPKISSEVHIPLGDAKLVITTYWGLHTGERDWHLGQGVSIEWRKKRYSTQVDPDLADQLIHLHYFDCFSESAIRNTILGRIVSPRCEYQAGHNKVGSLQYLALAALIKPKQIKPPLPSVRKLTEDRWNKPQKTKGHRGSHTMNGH

Sequence of Virion infectivity factor (P12504 whole entry): as above

In the case of `COc1ccccc1-c1noc(-c2ccccc2Sc2ccc([N+](=O)[O-])cc2)n1`, the result in series [1] and in series [3] was Active. In addition, the IC50 result in series [2] was “Not Active”.

Turning to `COc1ccccc1-n1cc(-c2ccccc2Sc2ccc([N+](=O)[O-])cc2)nn1`, the outcome in series [1] and in series [3] was Active. The IC50 entry in series [2] is “Not Active”.

In the case of `COc1ccc(OC)c(-n2cc(-c3ccccc3S(=O)(=O)c3ccc(N)cc3)nn2)c1`, the outcome in series [1] and in series [3] was Active. Also, the result in series [4] was inactive. Moreover, the inhibition entry in series [5] was “Dose-dependent effect”. For the same molecule, in the series with HeLa, the Activity entry is “Non-Toxic”.

In the case of `COc1ccc(OC)c(-n2cc(-c3ccccc3Sc3ccc([N+](=O)[O-])cc3)nn2)c1`, the outcome in series [1] and in series [3] was Active. The result in series [4] was inactive. Besides, the inhibition result in series [5] was “Dose-dependent effect”. In the series on HeLa, the Activity result was “Non-Toxic”.

`COc1ccc(OC)c(-n2cc(-c3ccccc3S(=O)(=O)c3ccc([N+](=O)[O-])cc3)nn2)c1`: the outcome in series [4] was inactive. Besides, the inhibition result in series [5] is “Dose-dependent effect”. Further, the Activity entry in the series on HeLa is “Non-Toxic”.

`COc1cccc(-n2cc(-c3ccccc3Sc3ccc([N+](=O)[O-])cc3)nn2)c1OC`: the outcome in series [4] was inactive. The inhibition entry in series [5] was “Dose-dependent effect”. The Activity result in the series on HeLa is on record as “Non-Toxic”.

Turning to `COc1ccccc1NC(=O)c1ccccc1Sc1ccc([N+](=O)[O-])cc1`, the result in series [1] and in series [3] was Active. For the same molecule, the outcome in series [4] and in series [6] was inactive. The inhibition result in series [5] was “Dose-dependent effect”. The Activity result with HeLa is listed as “Non-Toxic”.

As to `COc1ccccc1-n1cc(-c2ccccc2Sc2ccc(C(F)(F)F)cc2)nn1`, the outcome in series [1] and in series [3] was Active. In addition, in series [4], the result was inactive. Moreover, in series [5], the inhibition result is “Dose-dependent effect”. In addition, in the series with HeLa, the Activity result is listed as “Non-Toxic”.

As for `COC(=O)c1ccc(Sc2ccccc2-c2cn(-c3c(OC)cccc3OC)nn2)cc1`, the result in series [4] was inactive. The inhibition result in series [5] was “Dose-dependent effect”. In addition, the Activity result in the series on HeLa is listed as “Non-Toxic”.
